Source: ChEMBL document CHEMBL5154784, “Design, Synthesis, Biological Evaluation, and Computational Studies of Novel Ureidopropanamides as Formyl Peptide Receptor 2 (FPR2) Agonists to Target the Resolution of Inflammation in Central Nervous System Disorders” (J Med Chem, 2022)
pEC50, pIC50: −log10 of the molar value.

What was measured:
[1] = Metabolic stability in rat liver microsomes assessed as compound remaining at 10 uM preincubated for 10 mins followed by NADPH addition and measured after 30 mins by HPLC analysis; assay type: ADME, Microsome; conditions: time 40 min, read-out: Stability
Outline: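 Rat liver microsomes (1.0 mg/mL protein), compound 10 μM final in 100 mM potassium phosphate pH 7.4, pre-incubated 10 min at 37 °C, then NADPH regenerating system added. After 30 min, % parent remaining by HPLC-DAD (C18, MeOH/H2O 80:20) versus incubation without NADPH system.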

[2] = target: T1, N-formyl peptide receptor 2 (Homo sapiens, UniProt P25090); experiment: Agonist activity at human FPR2 transfected in human HL-60 cells assessed as increase in calcium mobilization measured every 5 seconds for 240 secs by Fluo-4-AM dye based fluorescence assay; assay type: functional, cell-based
T1 sequence (P25090 whole entry): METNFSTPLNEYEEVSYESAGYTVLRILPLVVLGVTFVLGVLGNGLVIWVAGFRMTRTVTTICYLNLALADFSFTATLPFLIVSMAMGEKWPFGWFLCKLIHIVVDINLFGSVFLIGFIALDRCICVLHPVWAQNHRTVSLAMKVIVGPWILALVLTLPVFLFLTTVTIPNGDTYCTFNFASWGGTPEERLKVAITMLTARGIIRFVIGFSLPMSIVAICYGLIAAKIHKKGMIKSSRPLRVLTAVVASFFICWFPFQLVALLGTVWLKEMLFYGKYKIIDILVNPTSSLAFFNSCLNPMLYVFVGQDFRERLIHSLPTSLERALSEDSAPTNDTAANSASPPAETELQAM

[3] = target: T1, N-formyl peptide receptor 2; experiment: Antagonist activity at human FPR2 transfected in human HL-60 cells assessed as inhibition of WKYMVM-induced intracellular calcium mobilization preincubated for 10 mins followed by WKYMVM addition measured every 5 seconds for 240 secs by Fluo-4-AM dye based fluorescence assay; assay type: functional, cell-based
Outline: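 Fluo-4-loaded FPR2-HL60 cells pre-incubated 10 min with compound (1% DMSO final), then challenged with 5 nM WKYMVM. Maximum change over baseline taken as response. IC50 by four-parameter logistic regression of at least 5–6 point curves.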

[4] = Cytotoxicity against mouse N9 cells assessed as reduction in cell viability incubated for 48 hrs by MTT assay; assay type: toxicity, cell-based
Outline: (§1)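 MTT 0.5 mg/mL added for 3–4 h at 37 °C, formazan dissolved in DMSO/EtOH 1:1, absorbance read at 570 and 630 nm. Mean ± SD from at least two to three experiments in triplicate.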

[5] = target: T2, N-formyl peptide receptor 2 (Homo sapiens) (UniProt P25090); experiment: Agonist activity at human FPR2 transfected in HL-60 cells assessed as induction of intracellular calcium ions mobilization using WKYMVM as substrate preincubated for 10 mins followed by substrate addition and measured every 5 seconds for 240 secs by Fluo-4-AM dye based fluorescent assay relative to control; assay type: functional, cell-based; conditions: filed as agonist
T2 sequence (whole entry): T1 sequence (P25090 whole entry)

fMet-Leu-Phe receptor [6] = target: T3, fMet-Leu-Phe receptor (Homo sapiens, UniProt P21462); experiment: Agonist activity at human FPR1 transfected in human HL-60 cells assessed as increase in calcium mobilization measured every 5 seconds for 240 secs by Fluo-4-AM dye based fluorescence assay; assay type: functional, cell-based
T3 sequence (P21462 whole entry): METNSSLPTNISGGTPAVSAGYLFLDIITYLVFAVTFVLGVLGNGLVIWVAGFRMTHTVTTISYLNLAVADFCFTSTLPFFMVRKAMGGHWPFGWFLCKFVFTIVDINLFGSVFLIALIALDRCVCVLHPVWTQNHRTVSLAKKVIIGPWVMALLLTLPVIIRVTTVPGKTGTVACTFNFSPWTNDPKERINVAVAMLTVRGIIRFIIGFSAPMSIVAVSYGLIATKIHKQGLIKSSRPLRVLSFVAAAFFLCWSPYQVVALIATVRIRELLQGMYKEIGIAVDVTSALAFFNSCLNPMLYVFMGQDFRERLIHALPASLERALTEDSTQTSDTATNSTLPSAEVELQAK

[7] = Cytotoxicity against mouse N9 cells assessed as reduction in cell viability by measuring LDH release at 0.5 to 5 uM incubated for 24 hrs by LDH assay; assay type: toxicity, cell-based; conditions: n9, 24 h, dose 0.5-5 µM
Outline: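 N9 cells (2 × 10^4/well) given compound at 0.5 or 5 μM, alone or with LPS (E. coli O111:B4, 100 ng/mL) added 30 min later, for 24 h at 37 °C. Released LDH measured in supernatant (30 min, room temperature, 490/630 nm). Expressed as % of untreated cells, mean ± SEM, at least three experiments in triplicate.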

[8] = Cytotoxicity against mouse N9 cells assessed as reduction in cell viability at 1 to 100 uM incubated for 48 hrs by MTT assay relative to control; assay type: toxicity, cell-based; conditions: n9, 48 h, dose 1-100 µM; outline: as §1
fMet-Leu-Phe receptor [9] = target: T3, fMet-Leu-Phe receptor; experiment: Antagonist activity at human FPR1 transfected in human HL-60 cells assessed as inhibition of fMLF-induced intracellular calcium mobilization preincubated for 10 mins followed by fMLF addition and measured every 5 seconds for 240 secs by Fluo-4-AM dye based fluorescence assay; assay type: functional, cell-based

SMILES | remaining at 0.5 h, 10 µM [1] [%] | pEC50 [2] | pIC50 [3] | EC50 at 48 h [4] [µM] | Efficacy [5] [%] | pEC50 (fMet-Leu-Phe receptor [6]) | Activity [7] | Activity [8] [%] | pIC50 (fMet-Leu-Phe receptor [9])
CC1(C)CN(C(=O)[C@H](Cc2ccc(C#N)cc2)NC(=O)Nc2ccc(F)cc2)Cc2cc(F)ccc21 | 34 | 5.80 | 6.22 |  |  |  |  |  | 
N#Cc1ccc(C[C@@H](NC(=O)Nc2ccc(F)cc2)C(=O)N2CCc3ccccc3C2)cc1 | 4 | 5.89 | 5.46 |  |  |  |  |  | 
N#Cc1ccc(C[C@H](NC(=O)Nc2ccc(F)cc2)C(=O)N2Cc3ccc(F)cc3C2)cc1 |  | 5.77 | 5.36 | 18.2 | 70 | 5.48 |  |  | 
N#Cc1ccc(C[C@H](NC(=O)Nc2ccc(F)cc2)C(=O)N2Cc3ccccc3C2)cc1 | 31 | 6.47 | 5.36 |  |  |  | Non-Toxic |  | 
N#Cc1ccc(C[C@@H](NC(=O)Nc2ccc(F)cc2)C(=O)NC2CCCCNC2=O)cc1 (some centres undefined) | 78 | 6.00 | 5.42 | > 100 | 140 | 5.38 |  | 36 | 4.39
N#Cc1ccc(C[C@@H](NC(=O)Nc2ccc(F)cc2)C(=O)N2CCc3ccc(F)cc3C2)cc1 | 14 | 6.21 | 6.62 |  |  |  |  |  | 
N#Cc1ccc(C[C@H](NC(=O)Nc2ccc(F)cc2)C(=O)N2CCC(F)(F)CC2)cc1 | 67 | 4.71 | 4.52 | > 100 | 80 |  |  | 9 | 
N#Cc1ccc(C[C@H](NC(=O)Nc2ccc(F)cc2)C(=O)NCC2(c3ccc(F)c(Cl)c3)CC2)cc1 |  |  |  | 3.26 |  |  | Non-Toxic |  | 
N#Cc1ccc(C[C@@H](NC(=O)Nc2ccc(F)cc2)C(=O)N2Cc3ccccc3C2)cc1 | 15 | 4.71 |  |  |  |  |  |  | 
N#Cc1ccc(C[C@@H](NC(=O)Nc2ccc(F)cc2)C(=O)N2CCc3cccnc32)cc1 | 10 | 5.96 | 5.92 |  |  |  |  |  | 
N#Cc1ccc(C[C@@H](NC(=O)Nc2ccc(F)cc2)C(=O)N2CCc3ccccc32)cc1 | 14 | 5.25 | 5.41 |  |  |  |  |  | 
N#Cc1ccc(C[C@@H](NC(=O)Nc2ccc(F)cc2)C(=O)N2CCCc3ccccc32)cc1 | 7 | 6.60 | 7.92 | 13.7 | 175 | 6.36 |  |  | 4.76
N#Cc1ccc(C[C@H](NC(=O)Nc2ccc(F)cc2)C(=O)N2CCc3cccnc32)cc1 | 14 | 6.80 | 6.85 |  |  |  |  |  | 
N#Cc1ccc(C[C@H](NC(=O)Nc2ccc(F)cc2)C(=O)N2CCc3ccc(F)cc3C2)cc1 | 8 | 6.35 | 6.59 |  |  |  |  |  | 
N#Cc1ccc(C[C@@H](NC(=O)Nc2ccc(F)cc2)C(=O)N2CCc3ccc(F)cc32)cc1 | 28 |  |  |  |  |  | Toxic |  | 
N#Cc1ccc(C[C@@H](NC(=O)Nc2ccc(F)cc2)C(=O)N2CCc3cc(F)ccc32)cc1 |  | 6.39 | 5.47 | 23.8 | 90 | 5.74 |  |  | 
N#Cc1ccc(C[C@@H](NC(=O)Nc2ccc(F)cc2)C(=O)N2CCC(F)(F)CC2)cc1 | 62 |  |  | > 100 |  |  |  | 40 | 
N#Cc1ccc(C[C@H](NC(=O)Nc2ccc(F)cc2)C(=O)N2CCc3cc(F)ccc32)cc1 | 19 | 6.80 | 6.68 | 29.4 | 110 | 5.32 | Non-Toxic |  | 
N#Cc1ccc(C[C@H](NC(=O)Nc2ccc(F)cc2)C(=O)N2CCc3ccccc3C2)cc1 | 6 | 6.62 | 7.52 |  |  |  | Non-Toxic |  | 
CC1(C)CN(C(=O)[C@@H](Cc2ccc(C#N)cc2)NC(=O)Nc2ccc(F)cc2)c2ccccc21 | 65 | 5.16 | 4.79 |  |  |  |  |  | 
N#Cc1ccc(C[C@@H](NC(=O)Nc2ccc(F)cc2)C(=O)N2Cc3ccc(F)cc3C2)cc1 | 72 | 5.14 |  | 9.44 | 45 | 5.25 |  |  | 
N#Cc1ccc(C[C@H](NC(=O)Nc2ccc(F)cc2)C(=O)N2CCCC2)cc1 |  | 5.51 | 5.19 | > 100 | 100 | 4.82 |  | 55 | 4.47
N#Cc1ccc(C[C@@H](NC(=O)Nc2ccc(F)cc2)C(=O)N2CCCC2)cc1 | 61 | 5.28 | 4.78 | > 100 | 105 | 4.58 |  | 59 | 4.36
N#Cc1ccc(C[C@H](NC(=O)Nc2ccc(F)cc2)C(=O)N2CCCc3ccccc32)cc1 | 10 | 6.57 | 7.89 | 14.7 | 120 | 5.92 | Toxic |  | 4.62
CC1(C)CN(C(=O)[C@H](Cc2ccc(C#N)cc2)NC(=O)Nc2ccc(F)cc2)c2ccccc21 |  | 5.64 | 5.57 |  |  |  |  |  | 
N#Cc1ccc(C[C@H](NC(=O)Nc2ccc(F)cc2)C(=O)N2CCCCC2)cc1 |  | 6.01 | 4.92 |  |  |  |  |  | 
N#Cc1ccc(C[C@@H](NC(=O)Nc2ccc(F)cc2)C(=O)N2CCCCC2)cc1 | 25 | 4.87 | 4.31 |  |  |  |  |  | 
